Published values collected from several papers.
Protocols differ between the studies behind these lines.
CDK3: Cyclin-dependent kinase 3 (CDK3, Homo sapiens, UniProt Q00526)
CDK3 with cyclin E: Cyclin-dependent kinase 3, with cyclin E (CDK3, Homo sapiens, UniProt Q00526)

Cc1ccc(NC(=O)c2ccnc(C(F)(F)F)c2)cc1-c1cc(OCCO)nc(N2CCOCC2)c1  remaining binding (CDK3; binding, competition with immobilised ligand; 1 µM): 89%
N#Cc1ccc(NC(=O)Nc2ccccc2)cc1  remaining binding (CDK3; cell-free assay, competition with immobilised ligand; 25 µM): 98%
CC(C)S(=O)(=O)c1ccc2nccc(Nc3ccc4sc(C5CCCC5)nc4c3)c2c1  activity vs control (CDK3 with cyclin E; enzyme activity, inhibitor; 1 µM): 96.5%
CN1CCN(C(=O)c2ccc(NC(=O)Nc3ccc(N(C)c4ccnc(Nc5ccc(CS(C)(=O)=O)cc5)n4)cc3)cc2)CC1  remaining binding (CDK3; binding, competition with immobilised ligand; 1 µM): 100%
C[C@]1(O)CCCN(c2nc(Nc3ccc(S(=O)(=O)N[C@H]4CC[C@H](CN5CCN(c6ccc(C7CCC(=O)NC7=O)cc6F)CC5)CC4)cc3Cl)ncc2C(F)(F)F)C1 (some centres unmarked)  remaining binding (CDK3; binding, competition with immobilised ligand; 1 µM): 69%
C1=C/COCc2cc(ccc2OCCN2CCCC2)Nc2nccc(n2)-c2cccc(c2)COC/1  remaining signal (CDK3; cell-free assay; 0.1 µM): 100%
CCCCC(=O)Nc1ccc(-c2ccc3ncn(CCC)c(=O)c3c2)cn1  remaining binding (CDK3; binding, competition with immobilised ligand; 0.5 µM): 93%
CC#CC(=O)N1CCC[C@H]1c1nc(-c2ccc(C(=O)Nc3ccccn3)cc2)c2c(N)nccn12  inhibition (CDK3; enzyme activity, inhibitor; 1 µM): 8%
COc1ccc2oc(-c3ccc4nc(N)oc4c3)c/c(=N\c3ccccc3NC(=O)CCN)c2c1  remaining binding (CDK3 with cyclin E; binding; 1 µM): 108%
C=CC(=O)N1CCC([C@@H]2CCNc3c(C(N)=O)c(-c4ccc(Oc5ccccc5)cc4)nn32)CC1  inhibition (CDK3; enzyme activity, inhibitor; 1 µM): 8%
C[C@]1(O)CCCN(c2nc(Nc3ccc(S(=O)(=O)N[C@H]4CC[C@H](CN5CCN(c6ccc(C7CCC(=O)NC7=O)cc6F)CC5)CC4)cc3F)ncc2C(F)(F)F)C1 (some centres unmarked)  remaining binding (CDK3; binding, competition with immobilised ligand; 1 µM): 74%
